According to ChEMBL document CHEMBL3400080, “Design, synthesis, optimization and antiviral activity of a class of hybrid dengue virus E protein inhibitors” (Bioorg Med Chem Lett, 2015):

Assays:
[1] = Selectivity index, CC50 for african green monkey Vero B cells to EC50 for DENV serotype 2 strain New Guinea C by CPE-reduction assay
[2] = test system: dengue virus type 2; test: Antiviral activity against DENV serotype 2 strain New Guinea C infected in african green monkey Vero cells assessed as reduction in production and release of infectious progeny virions after 2 hrs by virus yield-reduction assay; format: functional, organism-based
How it was run: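 Dose-response validation in virus-infected, compound-treated cells. Read-out was the amount of dengue viral RNA produced, quantified as a virus yield reduction. EC50 was derived from this.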

[3] = Cytotoxicity against DENV serotype 2 strain New Guinea C infected african green monkey Vero B cells by virus yield-reduction assay; format: cell-based; settings: chlorocebus sabaeus
[4] = Cytotoxicity against DENV serotype 2 strain New Guinea C infected african green monkey Vero B cells by CPE-reduction assay; format: cell-based; settings: chlorocebus sabaeus
[5] = test system: dengue virus type 2; test: Antiviral activity against DENV serotype 2 strain New Guinea C infected in african green monkey Vero-B cells assessed as inhibition of virus-induced cytopathic effect after 2 hrs by CPE-reduction assay; format: functional, organism-based
How it was run: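 Virus and compound mixed and pre-incubated together for 2 h at 37 °C before being added to cells. Co-addition without pre-incubation was also tested. Read-out was inhibition of virus-induced cytopathic effect (cell death). EC50 was taken from the dose-response.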

[6] = Selectivity index, CC50 for african green monkey Vero B cells to EC50 for DENV serotype 2 strain New Guinea C by virus yield-reduction assay; format: toxicity, cell-based; settings: read-out: Selectivity Index
How it was run: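 Selectivity index is CC50 divided by EC50. The EC50 comes from a dose-response measurement of the dengue virus RNA produced by virus-infected cells treated with compound (virus yield reduction).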

[7] = test system: dengue virus type 2; test: Antiviral activity against DENV serotype 2 strain New Guinea C infected in BHK-21 cells assessed as inhibition of plaque formation after 2 hrs by plaque-reduction assay; format: functional, organism-based
How it was run: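 Dose-response effect on production of infectious dengue virus serotype 2 progeny, read as plaque formation. EC50 was derived from the plaque counts.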

[8] = test system: Yellow fever virus; test: Antiviral activity against Yellow fever virus; format: functional, organism-based

COc1ccc(C2=NN(c3nc(-c4ccc(-c5ccccc5)cc4)cs3)C(c3ccc(O)c(OC)c3)C2)cc1 (stereo unspecified)
Selectivity Index [1]: 2
EC50 [2]: 3.79 µM
CC50 [3]: 25.6 µM
CC50 [4]: 16.8 µM
EC50 [5]: 8.4 µM
selectivity ratio [6]: 7

Oc1ccc(C2=NN(c3nc(-c4ccc(-c5ccccc5)cc4)cs3)C(c3ccccc3)C2)cc1 (stereo unspecified)
Selectivity Index [1]: 6
EC50 [2]: 8.44 µM
CC50 [3]: 86.8 µM
CC50 [4]: 79.2 µM
EC50 [5]: 13.2 µM
selectivity ratio [6]: 10

C/C(=N\Nc1nc(-c2ccc(Cl)cc2)cs1)c1ccc(O)cc1
Selectivity Index [1]: 25
EC50 [2]: 1.32 µM
CC50 [3]: 125 µM
CC50 [4]: 145 µM
inhibition [7]: Dose-dependent effect
EC50 ([7]; BHK-21, 2 h): 1.39 µM
EC50 [5]: 5.8 µM
selectivity ratio [6]: 95

Cc1nc(-n2nc(-c3ccccc3)cc2-c2ccccc2)sc1C(=O)/C=C/c1ccc(Cl)c(Cl)c1
IC50 [8]: 51 µM

COc1ccc(/C(C)=N/Nc2nc(-c3ccc(-c4ccccc4)cc3)cs2)cc1
Selectivity Index [1]: 2
EC50 [2]: 17.7 µM
CC50 [3]: 117 µM
CC50 [4]: 200 µM
EC50 [5]: 100 µM
selectivity ratio [6]: 7

COc1ccc(C2=NN(c3nc(-c4ccc(Cl)cc4)cs3)C(c3ccc(O)c(OC)c3)C2)cc1 (stereo unspecified)
Selectivity Index [1]: 3
EC50 [2]: 7 µM
CC50 [3]: 54.6 µM
CC50 [4]: 2.4 µM
EC50 [5]: 0.79 µM
selectivity ratio [6]: 8

C/C(=N\Nc1nc(-c2ccc(-c3ccccc3)cc2)cs1)c1ccc([N+](=O)[O-])cc1
Selectivity Index [1]: 2
EC50 [2]: 12.2 µM
CC50 [3]: 70.8 µM
CC50 [4]: 82 µM
EC50 [5]: 41 µM
selectivity ratio [6]: 6

COc1ccc(C2=NN(c3nc(-c4ccc(-c5ccccc5)cc4)cs3)C(c3ccc(O)cc3)C2)cc1 (stereo unspecified)
Selectivity Index [1]: >4
EC50 [2]: 18.6 µM
CC50 [3]: 99.3 µM
CC50 [4]: > 99 µM
EC50 [5]: 24.8 µM
selectivity ratio [6]: 5

C(=N\Nc1nc(-c2ccc(-c3ccccc3)cc2)cs1)/c1ccccc1
Selectivity Index [1]: >4
EC50 [2]: 128 µM
CC50 [3]: > 141 µM
CC50 [4]: > 141 µM
EC50 [5]: 35.2 µM
selectivity ratio [6]: > 1

Oc1ccc(/C=N/Nc2nc(-c3ccc(-c4ccccc4)cc3)cs2)cc1
Selectivity Index [1]: >8
EC50 [2]: 5.29 µM
CC50 [3]: > 135 µM
CC50 [4]: > 135 µM
EC50 [5]: 16.8 µM
selectivity ratio [6]: > 25

Nc1ccccc1SCc1csc(-c2ccc(Cl)cc2)n1
IC50 [8]: 31 µM

NC(=O)c1ncn([C@@H]2O[C@H](CO)[C@@H](O)[C@H]2O)n1 [RIBAVIRIN]
EC50 [2]: 47.9 µM
CC50 [3]: > 410 µM
selectivity ratio [6]: > 9
